The values below come from ChEMBL document CHEMBL1125880, “Structure-activity relationship of miltirone, an active central benzodiazepine receptor ligand isolated from Salvia miltiorrhiza Bunge (Danshen)” (J Med Chem, 1991).

In one assay the target is GABA-A receptor; anion channel. Nature of the assay: inhibition of [3H]flunitrazepam binding to GABA-A central Benzodiazepine receptor of bovine cerebral cortex membrane. The class given is tissue-based, Bos taurus. In short, it runs like this: (§1)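 Calf cerebral cortical membranes incubated 45 min at 0 °C with [³H]flunitrazepam (1 nM) in 50 mM Tris-HCl pH 7.4, final volume 500 μL. Terminated by dilution with ice-cold buffer, rapid GF/B filtration and washes; filter radioactivity counted by liquid scintillation. Nonspecific binding defined with 10 μM diazepam. IC50 = concentration giving 50% inhibition of specific binding; mean ± SD of (n) determinations in duplicate. Unstable compounds tested immediately after preparation.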
As usually defined, the IC50 is the midpoint of a concentration-inhibition curve. A high value points to a need for much substance. `CC1=CCCc2c1ccc1c2C(=O)C(=O)C(C(C)C)=C1` came in with an IC50 of 4.4 µM.

For `O=C1C=Cc2ccc3c(c2C1=O)CCCC3`, the half-maximal inhibitory concentration (IC50) stood at 20 µM.

For `C=Cc1cccc2c1C(=O)C(=O)C(C(C)C)=C2`, the half-maximal inhibitory concentration (IC50) is greater than 40 µM.

Turning to `CC(C)C1=Cc2cccc(-c3ccccc3)c2C(=O)C1=O`, the IC50 amounted to 20 µM.

Another assay concerns the target GABA-A receptor; anion channel. Nature of the assay: Potency related to miltirone (1) at the central benzodiazepine receptor was determined using [3H]flunitrazepam as radioligand. The class given is protein-complex assay. In a few lines: as §1
Turning to `CC(C)C1=Cc2ccc3c(c2C(=O)C1=O)CCCCC3`, the IC50 was determined as 0.23 µM.

Consider `CCc1cccc2c1C(=O)C(=O)C(C(C)C)=C2`, for which the half-inhibitory concentration (IC50) is greater than 200 µM.

`CC(C)C1=Cc2ccc3c(c2C(=O)C1=O)CCCC(=O)N3` gave an IC50 of 0.32 µM.

In turn, `CC(C)C1=Cc2ccccc2C(=O)C1=O` came in with an IC50 greater than 50 µM.

Compound `CC(C)C1=Cc2ccc3c(c2C(=O)C1=O)CCCC3` registered an IC50 of 0.9 µM.

The compound `CC(C)C1=Cc2ccc3c(c2C(=O)C1=O)CC[C@H](O)[C@]3(C)O` gave an IC50 of 15 µM.

The compound `CC(C)C1=CC2=C(CCCC2)C(=O)C1=O` showed an IC50 greater than 140 µM.

`CC(C)C1=Cc2ccc3c(c2C(=O)C1=O)CCCC3(C)C` [MILTIRONE] returned an IC50 of 0.3 µM.

As to `CC(C)C1=Cc2ncc3c(c2C(=O)C1=O)CCCC3`, the IC50 turned out to be 9.1 µM.

On to `CC(C)C1=Cc2ccc3c(c2C(=O)C1=O)CCCCCC3`, for which the IC50 was determined as 0.31 µM.

As to `CC(C)C1=Cc2cc3c4c(c2C(=O)C1=O)CCCC4CC3` (stereo not drawn), the IC50 came out at 0.05 µM.

Consider `CC1=Cc2ccc3c(c2C(=O)C1=O)CCCC3(C)C`, for which the half-inhibitory concentration (IC50) is 0.4 µM.

`CC1(C)CCCc2c1ccc1c2C(=O)C(=O)C=C1` registered an IC50 of 10 µM.

`Cc1cc2ccc3c(c2oc1=O)CCCC3` registered an IC50 greater than 40 µM.

Compound `CC(C)C1=Cc2cccc(C(=O)O)c2C(=O)C1=O` displayed a half-inhibitory concentration (IC50) of 4.3 µM.

On to `CCN(CC)C(=O)c1cccc2c1C(=O)C(=O)C(C(C)C)=C2`, for which the IC50 was greater than 30 µM.

Compound `CC(C)C1=Cc2ccc3c(c2C(=O)C1=O)CCCC3(C)O` (stereo not drawn) returned an IC50 of 2 µM.

With `CC(C)C1=Cc2ccc3c(c2C(=O)C1=O)CCCC3=O`, the IC50 amounted to 0.56 µM.

`CC(C)C1=Cc2ccc3c(c2C(=O)C1=O)CC[C@@H](O)[C@]3(C)O` had an IC50 of 17 µM.
